From ChEMBL document CHEMBL1131624, “Inhibitors of acyl-CoA:cholesterol O-acyltransferase. 2. Identification and structure-activity relationships of a novel series of N-alkyl-N-(heteroaryl-substituted benzyl)-N'-arylureas” (J Med Chem, 1998) come the findings set out here.

Usually ED50 stands for the dose at which the effect has come halfway, by size or by number of responders. One may read the IC50 as the concentration at which inhibition is half-maximal. Lower therefore signals greater potency.

Active and inactive are the calls of the source. The calls are words filed in the database; no cut-off is given here.

Experiment [1] addresses T1, Sterol O-acyltransferase, Soat (Rattus norvegicus) (UniProt Q7TQM4+O70536). Put plainly: Effective dose to reduce plasma total cholesterol level by 50% of the control value in cholesterol fed rats. It is filed as functional. In outline:
(§1)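 Cholesterol-fed rats given compound orally as a dietary admixture in a cholesterol-enriched diet. Plasma total cholesterol compared with control and reported as percent reduction at the dose, or as ED50, the dose reducing plasma total cholesterol by 50% of the control value.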

The target in the next experiment is O-acyltransferase (Oryctolagus cuniculus, UniProt G1SFD9). The experiment can be described thus: In vitro inhibitory activity against Acyl coenzyme A:cholesterol acyltransferase (ACAT) in rabbit intestinal microsomes. Details: species or system Intestine. In outline: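 Enzyme source was mucosal microsomes from small intestine of cholesterol-fed rabbits, incubated with [1-¹⁴C]oleoyl-CoA (Heider method, minor modifications).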

For another experiment, the species on record is Mus musculus. The experiment can be described thus: Compound tested for inhibitory activity of foam cell formation in mouse peritoneal macrophages. The format is functional. In outline: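 Mouse peritoneal macrophages from nonstimulated mice, lavaged with PBS, plated 2 × 10⁶ cells/mL, adhered 2 h, then 18 h in 10% FBS-DMEM. Incubated 4 h at 37 °C with 0.2 mmol/L [1-¹⁴C]oleate–BSA, 30 µg/mL acetylated human LDL and compound (0.1% DMSO). Lipids extracted, TLC-separated, and cholesteryl [¹⁴C]oleate counted. Cell protein also measured. IC50 in nM.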

Experiment [2] deals with Rattus norvegicus. The experiment can be described thus: Effective dose to reduce plasma total cholesterol level by 50% of the control in cholesterol fed rats when administered by gavage in PEG400 as a vehicle. The format is functional. The following applies: po. Put shortly: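 Rats on a cholesterol diet were dosed orally by gavage with compound in PEG400 vehicle. Plasma total cholesterol measured. ED50 is the dose reducing it by 50% of the control value.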

For experiment [3], the system named is Rattus norvegicus. Put plainly: Compound was evaluated for percent reduction in total cholesterol level at >1 mg/kg; inactive. The format is functional, organism-based. Put shortly:
as §1

Experiment [4] has as its system Rattus norvegicus. The experiment can be described thus: Compound was evaluated for percent reduction in total cholesterol level at >1 mg/kg; Inactive. It is filed as functional, organism-based. Put shortly: as §1
Experiment [5] addresses T1, Sterol O-acyltransferase, Soat (Rattus norvegicus). The experiment can be described thus: Percentage reduction in total cholesterol level at <1 mg/kg. The format is functional, organism-based. In outline: as §1
In experiment [6] the test system is Rattus norvegicus. The experiment can be described thus: Compound was evaluated for percent reduction in total cholesterol level at >0.32 mg/kg; Inactive. It is filed as functional, organism-based. Put shortly: as §1
The species named for experiment [7] is Rattus norvegicus. Put plainly: Effective dose to reduce plasma total cholesterol level by 50% of the control in cholesterol fed rats. It is filed as functional. In outline:
as §1

Experiment [8] is filed under the species Rattus norvegicus. Put plainly: Effective dose to reduce plasma total cholesterol level by 50% of the control value in cholesterol fed rats; Inactive. It is filed as functional, organism-based. In outline: as §1
Experiment [9] concerns Rattus norvegicus. Put plainly: Compound was evaluated for percent reduction in total cholesterol level at >0.1 mg/kg. The format is functional. In outline:
as §1

The test system of experiment [10] is Rattus norvegicus. The experiment can be described thus: Compound was evaluated for percent reduction in total cholesterol level at >0.32 mg/kg. The format is functional. Put shortly: as §1
Experiment [11] deals with Rattus norvegicus. Put plainly: Compound was evaluated for percent reduction in total cholesterol level at >0.1 mg/kg; Inactive. It is filed as functional, organism-based. Put shortly:
as §1

O-acyltransferase, sequence (G1SFD9 1-524): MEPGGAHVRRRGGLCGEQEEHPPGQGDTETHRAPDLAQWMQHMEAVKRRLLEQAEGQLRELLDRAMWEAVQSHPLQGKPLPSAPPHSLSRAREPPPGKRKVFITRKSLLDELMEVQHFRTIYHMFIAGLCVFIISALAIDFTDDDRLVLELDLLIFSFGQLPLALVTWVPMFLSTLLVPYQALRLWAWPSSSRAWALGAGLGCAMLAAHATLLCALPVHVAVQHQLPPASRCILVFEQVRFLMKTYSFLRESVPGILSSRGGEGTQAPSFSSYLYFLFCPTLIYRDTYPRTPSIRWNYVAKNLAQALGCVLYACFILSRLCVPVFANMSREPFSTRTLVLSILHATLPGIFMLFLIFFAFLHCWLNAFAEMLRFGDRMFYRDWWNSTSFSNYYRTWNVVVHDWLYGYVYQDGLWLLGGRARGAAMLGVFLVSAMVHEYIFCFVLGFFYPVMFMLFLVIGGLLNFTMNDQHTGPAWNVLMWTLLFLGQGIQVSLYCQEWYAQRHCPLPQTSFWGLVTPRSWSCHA

For `O=C(Nc1c(F)cc(F)cc1F)N(Cc1cccc(-c2cc[nH]n2)c1)C1CCCCCC1`, the figures for the ED50 (in [1]; with Rattus norvegicus [2]) were 0.062 mg/kg and 0.79 mg/kg, respectively. Besides, the figures for the IC50 against O-acyltransferase and in the experiment filed under Mus musculus were 22 nM and 580 nM, respectively.

On to `CC(C)c1cccc(C(C)C)c1OC(=O)NS(=O)(=O)Oc1c(C(C)C)cccc1C(C)C`, for which the ED50 in experiment [1] was determined as 0.61 mg/kg. The IC50 against O-acyltransferase came to 4000 nM; in the experiment listed under Mus musculus it was 55000 nM.

`Cc1cc(C)c(NC(=O)N(Cc2c[nH]c(-c3ccccc3)n2)C2CCCCCC2)c(C)c1`: in the experiment with Rattus norvegicus [3], the Reduction result is “inactive”. This molecule came in with an ED50 in [1] above 1 mg/kg. The same molecule displayed an IC50 at O-acyltransferase of 750 nM.

In the case of `O=C(Nc1c(F)cc(F)cc1F)N(Cc1ccc(-c2ccsc2)cc1)C1CCCCCC1`, in experiment [1], the ED50 is above 1 mg/kg. Moreover, the Reduction result in the experiment on Rattus norvegicus [4] is “inactive”. The same molecule displayed an IC50 against O-acyltransferase of 23 nM.

Regarding `Cc1cc(C)c(NC(=O)N(Cc2cccc(-c3cc[nH]n3)c2)C2CCCCCC2)c(C)c1`, the 50% effect level in experiment [1] (ED50) was put at a dose of 0.097 mg/kg. The IC50 on O-acyltransferase amounted to 65 nM; in the experiment filed under Mus musculus, 460 nM.

Consider `Cc1cc(C)c(NC(=O)N(Cc2ccc(-c3ccn(C)n3)cc2)C2CCCCCC2)c(C)c1`, for which the Reduction in experiment [5] was found to be 88%. In addition, the ED50 in [1] was below 1 mg/kg; in the experiment filed under Rattus norvegicus [7], above 0.32 mg/kg. For the same molecule, the IC50 against O-acyltransferase turned out to be 44 nM. In the experiment with Rattus norvegicus [6], the Reduction entry was “inactive”.

In experiment [1], `CSc1cc(C)nc(SC)c1NC(=O)N(CCc1ccccc1)Cc1cccc(-c2cc[nH]n2)c1` gave an ED50 above 0.1 mg/kg. Moreover, in the experiment listed under Rattus norvegicus [8], the ED50 result is “inactive”.

`COc1ccccc1CN(Cc1cccc(-c2cc[nH]n2)c1)C(=O)Nc1c(SC)cc(C)nc1SC`: the ED50 in experiment [1] is above 0.1 mg/kg. The ED50 result in the experiment listed under Rattus norvegicus [8] was “inactive”.

In turn, `COc1cccc(CN(Cc2cccc(-c3cc[nH]n3)c2)C(=O)Nc2c(SC)cc(C)nc2SC)c1` yielded an ED50 in experiment [1] above 0.1 mg/kg. The same molecule yielded a Reduction in the experiment on Rattus norvegicus [9] of 13%.

In experiment [1], `CSc1cc(C)nc(SC)c1NC(=O)N(Cc1ccccc1)Cc1cccc(-c2cnn(C)c2)c1` returned an ED50 above 0.1 mg/kg. Moreover, the Reduction in the experiment with Rattus norvegicus [9] is 43%.

As for `Cc1cc(C)c(NC(=O)N(Cc2ccc(-c3ccccc3)cc2)C2CCCCCC2)c(C)c1`, half-maximal inhibition against O-acyltransferase (IC50) was put at 24 nM. The molecule also showed an ED50 in the experiment listed under Rattus norvegicus [7] of 0.29 mg/kg.

Take `CSc1cc(C)nc(SC)c1NC(=O)N(Cc1cccc(-c2cc[nH]n2)c1)C1CCCCCC1`: in [1], the ED50 was above 0.32 mg/kg. Further, in the experiment on Rattus norvegicus [10], the Reduction is reported as 24%. This molecule displayed an IC50 on O-acyltransferase of 260 nM.

The molecule `Cc1cc(C)c(NC(=O)N(Cc2ccc(-n3cccn3)cc2)C2CCCCCC2)c(C)c1` had an ED50 in [1] above 1 mg/kg. In addition, the Reduction entry in the experiment on Rattus norvegicus [4] is “inactive”. Besides, at O-acyltransferase, the IC50 was 70 nM.

Regarding `CSc1cc(C)nc(SC)c1NC(=O)N(Cc1ccccc1)Cc1ccc(-c2ccn(C)n2)cc1`, in experiment [1], the ED50 was above 0.32 mg/kg. Besides, the Reduction result in the experiment with Rattus norvegicus [11] was “inactive”. At O-acyltransferase, inhibition was half-maximal at 29 nM (IC50).

`Cc1cc(C)c(NC(=O)N(Cc2ccc(-c3nnc(C)o3)cc2)C2CCCCCC2)c(C)c1` came in with an ED50 in experiment [1] above 0.32 mg/kg. Besides, the Reduction with Rattus norvegicus [10] amounted to 37%. In addition, the IC50 on O-acyltransferase was found to be 27 nM.

For `CSc1cc(C)nc(SC)c1NC(=O)N(Cc1ccc(-c2cnn(C)c2)cc1)C1CCCCCC1`, the ED50 in experiment [1] is above 0.1 mg/kg. The ED50 entry in the experiment filed under Rattus norvegicus [8] is “inactive”.
